Calls of active or inactive are those of the source. No cut-off for these calls is given here.
Experiments:
BaF3 [1] = experiment: Antiproliferative activity against mouse BAF3 cells harboring EGFR L858R/T790M mutant after 72 hrs by resazurin dye-based fluorescence assay; assay type: functional, cell-based; settings: BaF3, 72 h
Procedure, shortened: (§1)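 Ba/F3 cells engineered to express each target were exposed to inhibitor for 72 h, after which proliferation was measured.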

[2] = molecular target: T1, Receptor tyrosine-protein kinase erbB-2 (Homo sapiens, UniProt P04626); experiment: Inhibition of recombinant human N-terminal GST-tagged HER2 wild type (679 to 1255 residues) expressed in baculovirus infected Sf9 insect cells using AQT0794 measured up to 240 mins by fluorescence assay
Procedure, shortened: (§2)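 Time-dependent kinetic assay on the HER2 kinase domain with 1000 μM ATP and 15 μM Sox-based substrate sensor. Data come from a single experiment run in duplicate. kinact and Ki were obtained from a two-step fit, and errors are the standard error from the fit.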

[3] = molecular target: T1, Receptor tyrosine-protein kinase erbB-2; experiment: Inhibition of HER2 in human BT474 cells assessed as reduction in autophosphorylation at Y1221/1222 residue at 5 to 100 nM after 6 hrs by Western blot analysis; assay type: cell-based; settings: BT-474, dose 5-100 nM
Procedure, shortened: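 BT474 HER2-overexpressing breast cancer cells were treated with inhibitor at a range of doses for 6 h. Phospho-HER2 (pY1221/1222) was detected by Western blot. The blots shown are representative of three independent experiments.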

BaF3 [4] = experiment: Antiproliferative activity against mouse BAF3 cells harboring EGFR L858R mutant after 72 hrs by resazurin dye-based fluorescence assay; assay type: functional, cell-based; settings: BaF3, 72 h; procedure, shortened: as §1
[5] = test system: Epidermal growth factor receptor (Homo sapiens), P00533 [L858R,T790M]; settings: NCI-H1975, dose 5-50 nM, time 2.0 hrs
[6] = molecular target: T2, Epidermal growth factor receptor (Homo sapiens, UniProt P00533); experiment: Inhibition of recombinant human N-terminal GST-tagged EGFR wild type (669 to 1210 residues) expressed in baculovirus infected Sf21 insect cells insect cells using AQT0734 as substrate measured up to 240 mins by fluorescence assay
[7] = molecular target: Epidermal growth factor receptor (Homo sapiens, UniProt P00533, L858R/T790M); experiment: Inhibition of recombinant human N-terminal GST-tagged EGFR (669 to 1210 residues) (unknown origin) L858R/T790M mutant expressed in baculovirus infected Sf21 insect cells using AQT0734 as substrate measured up to 240 mins by fluorescence assay
[8] = molecular target: T1, Receptor tyrosine-protein kinase erbB-2; experiment: Inhibition of recombinant human N-terminal GST-tagged HER2 wild type (679 to 1255 residues) expressed in baculovirus infected Sf9 insect cells assessed as Kinact using AQT0794 as substrate measured up to 240 mins by fluorescence assay; procedure, shortened: as §2
[9] = molecular target: T1, Receptor tyrosine-protein kinase erbB-2; experiment: Inhibition of recombinant human N-terminal GST-tagged HER2 wild type (679 to 1255 residues) expressed in baculovirus infected Sf9 insect cells assessed as Kinact/Ki ratio using AQT0794 measured up to 240 mins by fluorescence assay; procedure, shortened: as §2
Homo sapiens [10] = species: Homo sapiens; experiment: Selectivity ratio of Kinact/Ki for human N-terminal GST-tagged EGFR (669 to 1210 residues) (unknown origin) L858R/T790M mutant to Kinact/Ki for human N-terminal GST-tagged EGFR wild type (669 to 1210 residues) (unknown origin)
Homo sapiens [11] = species: Homo sapiens; experiment: Selectivity ratio of Ki for human N-terminal GST-tagged EGFR wild type (669 to 1210 residues) (unknown origin) to Ki for human N-terminal GST-tagged EGFR L858R/T790M mutant (669 to 1210 residues) (unknown origin)
Homo sapiens [12] = species: Homo sapiens; experiment: Selectivity ratio of Kinact for human N-terminal GST-tagged EGFR (669 to 1210 residues) (unknown origin) L858R/T790M mutant to Kinact for human N-terminal GST-tagged EGFR wild type (669 to 1210 residues) (unknown origin)
BaF3 [13] = experiment: Antiproliferative activity against mouse BAF3 cells harboring HER2 wild type after 72 hrs by resazurin dye-based fluorescence assay; assay type: functional, cell-based; settings: BaF3, 72 h; procedure, shortened: as §1
[14] = molecular target: T2, Epidermal growth factor receptor; settings: Sf21, time <= 240.0 min
[15] = test system: Epidermal growth factor receptor (Homo sapiens), P00533 [L858R,T790M]; settings: Sf21, time <= 240.0 min

Sequence of Epidermal growth factor receptor (Homo sapiens), P00533 [L858R,T790M] (P00533 whole entry T790M/L858R, looked up, the tested form may be a part): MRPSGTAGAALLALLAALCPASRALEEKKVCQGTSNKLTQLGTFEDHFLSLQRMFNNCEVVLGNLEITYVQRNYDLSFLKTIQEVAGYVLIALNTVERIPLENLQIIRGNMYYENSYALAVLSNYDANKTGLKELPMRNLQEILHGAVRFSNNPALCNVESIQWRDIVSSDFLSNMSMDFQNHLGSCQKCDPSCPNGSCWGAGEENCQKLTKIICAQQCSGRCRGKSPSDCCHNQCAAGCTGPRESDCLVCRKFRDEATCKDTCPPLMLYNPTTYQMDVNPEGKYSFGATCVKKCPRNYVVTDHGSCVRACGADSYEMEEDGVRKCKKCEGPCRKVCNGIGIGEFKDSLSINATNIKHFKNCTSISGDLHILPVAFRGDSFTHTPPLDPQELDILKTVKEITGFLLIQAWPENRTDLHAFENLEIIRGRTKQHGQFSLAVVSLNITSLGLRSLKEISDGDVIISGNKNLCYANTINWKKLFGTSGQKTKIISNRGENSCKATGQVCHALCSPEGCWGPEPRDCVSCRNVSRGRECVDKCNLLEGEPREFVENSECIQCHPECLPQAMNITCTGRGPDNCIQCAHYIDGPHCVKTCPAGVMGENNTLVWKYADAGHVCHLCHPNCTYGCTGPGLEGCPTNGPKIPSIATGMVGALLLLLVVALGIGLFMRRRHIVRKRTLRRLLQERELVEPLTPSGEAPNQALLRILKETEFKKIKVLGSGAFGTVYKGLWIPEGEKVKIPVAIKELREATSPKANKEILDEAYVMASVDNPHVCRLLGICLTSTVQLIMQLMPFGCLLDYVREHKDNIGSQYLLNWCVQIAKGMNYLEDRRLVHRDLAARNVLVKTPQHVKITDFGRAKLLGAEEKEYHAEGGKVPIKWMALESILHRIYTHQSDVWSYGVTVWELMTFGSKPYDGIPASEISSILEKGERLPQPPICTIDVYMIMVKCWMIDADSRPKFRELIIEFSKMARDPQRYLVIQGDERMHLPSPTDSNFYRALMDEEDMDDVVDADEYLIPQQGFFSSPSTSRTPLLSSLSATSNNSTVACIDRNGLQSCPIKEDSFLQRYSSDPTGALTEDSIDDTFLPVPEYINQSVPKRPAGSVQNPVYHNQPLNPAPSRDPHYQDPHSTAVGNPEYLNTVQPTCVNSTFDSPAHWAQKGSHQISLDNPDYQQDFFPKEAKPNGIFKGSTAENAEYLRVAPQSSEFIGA
T1 sequence (P04626 whole entry, the tested form may be a part): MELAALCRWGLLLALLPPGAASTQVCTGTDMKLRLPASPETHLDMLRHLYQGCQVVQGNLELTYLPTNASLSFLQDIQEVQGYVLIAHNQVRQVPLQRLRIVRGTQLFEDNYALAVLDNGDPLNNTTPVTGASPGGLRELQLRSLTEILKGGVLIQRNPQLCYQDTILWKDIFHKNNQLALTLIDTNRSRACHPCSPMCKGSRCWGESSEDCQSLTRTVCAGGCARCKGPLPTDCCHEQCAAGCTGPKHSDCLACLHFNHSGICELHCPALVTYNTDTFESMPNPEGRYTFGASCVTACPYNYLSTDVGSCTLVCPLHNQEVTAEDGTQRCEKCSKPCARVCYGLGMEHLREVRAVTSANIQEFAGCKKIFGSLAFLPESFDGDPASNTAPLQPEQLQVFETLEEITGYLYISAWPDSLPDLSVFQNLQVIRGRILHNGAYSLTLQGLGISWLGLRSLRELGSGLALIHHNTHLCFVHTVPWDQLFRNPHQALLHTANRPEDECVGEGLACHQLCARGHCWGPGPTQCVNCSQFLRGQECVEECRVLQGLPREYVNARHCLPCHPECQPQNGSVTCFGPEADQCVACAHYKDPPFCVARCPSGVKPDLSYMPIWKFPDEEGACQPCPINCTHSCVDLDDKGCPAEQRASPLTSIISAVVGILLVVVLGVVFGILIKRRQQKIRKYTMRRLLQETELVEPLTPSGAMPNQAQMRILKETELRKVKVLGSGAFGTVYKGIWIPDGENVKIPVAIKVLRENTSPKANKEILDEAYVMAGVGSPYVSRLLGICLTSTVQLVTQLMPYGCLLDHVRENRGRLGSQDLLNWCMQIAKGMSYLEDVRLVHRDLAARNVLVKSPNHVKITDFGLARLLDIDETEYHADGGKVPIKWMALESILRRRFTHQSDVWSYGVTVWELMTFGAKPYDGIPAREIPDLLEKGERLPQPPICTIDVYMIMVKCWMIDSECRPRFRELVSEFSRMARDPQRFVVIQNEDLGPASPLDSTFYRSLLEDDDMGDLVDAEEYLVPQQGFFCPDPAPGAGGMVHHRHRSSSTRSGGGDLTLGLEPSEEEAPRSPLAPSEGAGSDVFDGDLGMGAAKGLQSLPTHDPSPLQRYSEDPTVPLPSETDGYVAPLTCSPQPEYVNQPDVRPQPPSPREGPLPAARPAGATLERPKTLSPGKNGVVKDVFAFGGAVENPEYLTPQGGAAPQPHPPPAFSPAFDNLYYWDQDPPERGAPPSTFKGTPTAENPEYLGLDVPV
T2 sequence (P00533 whole entry, the tested form may be a part): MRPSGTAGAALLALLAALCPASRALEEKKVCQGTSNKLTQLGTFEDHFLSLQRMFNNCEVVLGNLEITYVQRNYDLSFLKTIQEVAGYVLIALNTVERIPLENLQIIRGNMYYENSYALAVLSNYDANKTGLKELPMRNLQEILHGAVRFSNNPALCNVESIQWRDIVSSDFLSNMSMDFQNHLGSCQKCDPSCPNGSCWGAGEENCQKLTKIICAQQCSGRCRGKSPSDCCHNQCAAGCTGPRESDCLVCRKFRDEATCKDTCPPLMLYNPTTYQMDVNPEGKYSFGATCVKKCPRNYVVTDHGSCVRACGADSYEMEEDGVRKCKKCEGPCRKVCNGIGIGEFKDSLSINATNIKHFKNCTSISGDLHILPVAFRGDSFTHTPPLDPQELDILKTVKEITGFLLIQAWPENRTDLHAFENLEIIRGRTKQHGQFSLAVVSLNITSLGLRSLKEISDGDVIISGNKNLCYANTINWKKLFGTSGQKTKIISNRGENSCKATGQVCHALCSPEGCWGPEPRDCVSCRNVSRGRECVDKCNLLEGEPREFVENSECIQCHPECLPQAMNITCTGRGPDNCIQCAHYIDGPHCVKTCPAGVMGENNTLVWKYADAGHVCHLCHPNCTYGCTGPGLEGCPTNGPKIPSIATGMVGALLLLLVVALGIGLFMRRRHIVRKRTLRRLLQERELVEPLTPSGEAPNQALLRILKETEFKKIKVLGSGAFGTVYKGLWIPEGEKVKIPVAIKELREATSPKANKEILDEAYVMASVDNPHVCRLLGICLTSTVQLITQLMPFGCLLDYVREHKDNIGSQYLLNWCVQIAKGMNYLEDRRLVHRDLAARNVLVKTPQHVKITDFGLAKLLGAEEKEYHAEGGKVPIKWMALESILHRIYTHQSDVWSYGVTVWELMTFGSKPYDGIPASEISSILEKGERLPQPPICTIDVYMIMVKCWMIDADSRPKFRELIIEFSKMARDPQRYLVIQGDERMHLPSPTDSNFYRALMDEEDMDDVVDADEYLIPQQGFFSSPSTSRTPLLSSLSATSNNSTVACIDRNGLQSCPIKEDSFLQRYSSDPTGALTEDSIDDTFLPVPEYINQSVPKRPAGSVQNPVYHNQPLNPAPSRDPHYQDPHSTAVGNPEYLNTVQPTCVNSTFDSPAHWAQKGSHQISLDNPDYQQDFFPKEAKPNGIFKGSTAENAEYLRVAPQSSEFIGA
Sequence of Epidermal growth factor receptor (Homo sapiens, UniProt P00533, L858R/T790M) (P00533 25-1210 T790M/L858R limits assumed): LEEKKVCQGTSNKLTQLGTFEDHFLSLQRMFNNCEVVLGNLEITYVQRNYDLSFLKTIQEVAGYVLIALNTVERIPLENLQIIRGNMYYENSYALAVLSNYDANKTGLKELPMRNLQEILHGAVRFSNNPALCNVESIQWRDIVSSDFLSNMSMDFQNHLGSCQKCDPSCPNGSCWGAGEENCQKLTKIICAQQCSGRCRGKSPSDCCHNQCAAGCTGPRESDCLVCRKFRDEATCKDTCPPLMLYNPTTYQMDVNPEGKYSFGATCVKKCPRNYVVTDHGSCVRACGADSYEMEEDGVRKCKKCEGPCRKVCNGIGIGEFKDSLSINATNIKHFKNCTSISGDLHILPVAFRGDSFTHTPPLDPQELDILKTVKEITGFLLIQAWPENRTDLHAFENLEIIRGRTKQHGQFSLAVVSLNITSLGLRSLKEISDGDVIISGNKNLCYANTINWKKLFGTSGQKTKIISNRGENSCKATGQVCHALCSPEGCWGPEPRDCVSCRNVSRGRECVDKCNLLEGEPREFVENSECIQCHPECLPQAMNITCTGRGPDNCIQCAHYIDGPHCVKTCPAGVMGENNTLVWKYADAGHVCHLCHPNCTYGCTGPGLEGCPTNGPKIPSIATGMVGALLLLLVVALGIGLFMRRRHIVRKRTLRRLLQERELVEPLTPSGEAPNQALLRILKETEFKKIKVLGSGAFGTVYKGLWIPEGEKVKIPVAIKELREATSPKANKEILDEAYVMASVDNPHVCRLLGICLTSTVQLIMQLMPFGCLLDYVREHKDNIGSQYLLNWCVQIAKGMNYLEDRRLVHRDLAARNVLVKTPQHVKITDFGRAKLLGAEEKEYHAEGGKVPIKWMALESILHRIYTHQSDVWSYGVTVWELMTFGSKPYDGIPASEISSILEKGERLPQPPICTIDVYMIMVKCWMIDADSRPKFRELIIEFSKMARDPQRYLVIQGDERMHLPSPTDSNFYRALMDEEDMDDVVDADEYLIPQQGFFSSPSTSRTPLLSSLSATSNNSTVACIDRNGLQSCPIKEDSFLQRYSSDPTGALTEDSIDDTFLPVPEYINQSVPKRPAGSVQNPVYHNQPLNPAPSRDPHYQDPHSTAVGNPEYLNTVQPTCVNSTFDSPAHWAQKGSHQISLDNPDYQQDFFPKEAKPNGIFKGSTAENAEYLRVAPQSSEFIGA

Q: With C=CC(=O)Nc1ccc(OC)c(Nc2cc(-c3[nH]c(SC)nc3-c3ccc(F)cc3)ccn2)c1 as the compound, how does the EC50 (BaF3 [1]) read?
A: The EC50 was 21 nM.

Q: What about the Ki [2] of the same compound?
A: The Ki was 142 nM.

Q: What about the inhibition [3] of the same compound?
A: Its inhibition is “Active”.

Q: What about the EC50 (BaF3 [4]) of the same compound?
A: The EC50 was 0.51 nM.

Q: And the inhibition [5]?
A: The inhibition was “Active”.

Q: Which EC50 (BaF3 [1]) does the source give for C=CC(=O)Nc1cc(Nc2nccc(-n3cc(CN(C)C)c(-c4ccccc4)n3)n2)c(OC)cc1N1CCOCC1 [LAZERTINIB] here?
A: Its EC50 is 7.4 nM.

Q: What about the Ki [6] of the same compound?
A: The Ki was 271 nM.

Q: And the Ki [7]?
A: Its Ki is 34 nM.

Q: And the Kinact [8]?
A: The Kinact was 0.166 min⁻¹.

Q: And the Ki [2]?
A: The Ki was 437 nM.

Q: And the Ratio [9]?
A: Its Ratio is 6310 M⁻¹ s⁻¹.

Q: And the Selectivity ratio (Homo sapiens [10])?
A: Its Selectivity ratio is 3.2.

Q: And the Ratio Ki (Homo sapiens [11])?
A: The Ratio Ki was 8.

Q: What about the Selectivity ratio (Homo sapiens [12]) of the same compound?
A: The Selectivity ratio was 0.36.

Q: And the inhibition [3]?
A: The inhibition was “Active”.

Q: And the EC50 (BaF3 [4])?
A: The EC50 was 4.8 nM.

Q: What about the EC50 (BaF3 [13]) of the same compound?
A: Its EC50 is over 100 nM.

Q: What about the Kinact [14] of the same compound?
A: The Kinact was 0.648 min⁻¹.

Q: And the Kinact [15]?
A: The Kinact was 0.235 min⁻¹.

Q: And the inhibition [5]?
A: The inhibition was “Active”.

Q: With C=CC(=O)Nc1cc(Nc2nccc(-c3cn(C)c4ccccc34)n2)c(OC)cc1N(C)CCN(C)C [OSIMERTINIB] as the compound, how does the EC50 (BaF3 [1]) read?
A: Its EC50 is 14 nM.

Q: And the inhibition [3]?
A: Its inhibition is “Active”.

Q: What about the EC50 (BaF3 [4]) of the same compound?
A: The EC50 was 3.2 nM.

Q: What about the EC50 (BaF3 [13]) of the same compound?
A: The EC50 was 34 nM.

Reference: ChEMBL document CHEMBL5113557, “Structural Basis for Inhibition of Mutant EGFR with Lazertinib (YH25448)” (ACS Med Chem Lett, 2022)
